Test results published in ChEMBL document CHEMBL4732078 (Eur J Med Chem, 2021).
Activity calls are given as the source filed them. No cut-off for these calls is given here.

Experiments:
[1] = Half life in rat at 10 mg/kg, po; format: ADME, organism-based; conditions: in vivo
Method in brief: (§1)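 Male rats given 10 mg/kg p.o.; Cmax and terminal half-life taken from the plasma concentration–time profile.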

[2] = Tmax in rat at 10 mg/kg, po; format: ADME, organism-based; conditions: in vivo
Method in brief: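 Male rats were dosed orally at 10 mg/kg, with a parallel i.v. arm at 5 mg/kg. Plasma PK parameters were derived, including Cmax, Tmax, T1/2 and AUC0-∞, with oral bioavailability (F) reported against the i.v. arm.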

[3] = AUC (0 to infinity) in rat at 10 mg/kg, po; format: ADME, organism-based; design: route oral, time infinity, dose 10 mg/kg; conditions: in vivo
Method in brief: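 Male rats dosed orally at 10 mg/kg; plasma exposure followed to give AUC0-∞ (i.v. arm at 5 mg/kg run alongside).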

[4] = Metabolic stability in Beagle dog hepatocytes assessed as half life; format: ADME, cell-based, Canis lupus familiaris, Hepatocyte
[5] = test system: RAF proto-oncogene serine/threonine-protein kinase (Homo sapiens), P04049 [Y340D,Y341D]; assay: Inhibition of human recombinant c-Raf Y340D/Y341D mutant (306 to end residues) using inactive MEK1 as substrate at 10 uM incubated for 40 mins in presence of [gamma33P-ATP] by radiometric scintillation counting analysis
[6] = test system: MDA-MB-231; assay: Antiproliferative activity against human MDA-MB-231 cells assessed as reduction in cell viability after 72 hrs by sulforhodamine B assay; format: functional, cell-based; conditions: MDA-MB-231, 72 h
Method in brief: (§2)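 SRB assay. Exponentially growing cells seeded at 3000–5000/well, compounds added serially diluted after 24 h, cultured 72 h. Cells fixed with 10% TCA, stained with SRB, dye dissolved in 10 mM Tris-HCl, absorbance read at 560 nm. Inhibition = (ODcontrol − ODtreated)/ODcontrol × 100%. IC50 is the mean of at least three independent tests.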

[7] = biological target: Phosphatidylinositol 4,5-bisphosphate 3-kinase catalytic subunit delta isoform (Homo sapiens) (UniProt O00329); assay: Inhibition of PI3Kdelta (unknown origin) transfected in human Rh30 cells assessed as reduction in AKT phosphorylation at Ser473 residue at 10XIC50 by western blot analysis; format: cell-based
Sequence of Phosphatidylinositol 4,5-bisphosphate 3-kinase catalytic subunit delta isoform (Homo sapiens) (O00329 whole entry, canonical isoform): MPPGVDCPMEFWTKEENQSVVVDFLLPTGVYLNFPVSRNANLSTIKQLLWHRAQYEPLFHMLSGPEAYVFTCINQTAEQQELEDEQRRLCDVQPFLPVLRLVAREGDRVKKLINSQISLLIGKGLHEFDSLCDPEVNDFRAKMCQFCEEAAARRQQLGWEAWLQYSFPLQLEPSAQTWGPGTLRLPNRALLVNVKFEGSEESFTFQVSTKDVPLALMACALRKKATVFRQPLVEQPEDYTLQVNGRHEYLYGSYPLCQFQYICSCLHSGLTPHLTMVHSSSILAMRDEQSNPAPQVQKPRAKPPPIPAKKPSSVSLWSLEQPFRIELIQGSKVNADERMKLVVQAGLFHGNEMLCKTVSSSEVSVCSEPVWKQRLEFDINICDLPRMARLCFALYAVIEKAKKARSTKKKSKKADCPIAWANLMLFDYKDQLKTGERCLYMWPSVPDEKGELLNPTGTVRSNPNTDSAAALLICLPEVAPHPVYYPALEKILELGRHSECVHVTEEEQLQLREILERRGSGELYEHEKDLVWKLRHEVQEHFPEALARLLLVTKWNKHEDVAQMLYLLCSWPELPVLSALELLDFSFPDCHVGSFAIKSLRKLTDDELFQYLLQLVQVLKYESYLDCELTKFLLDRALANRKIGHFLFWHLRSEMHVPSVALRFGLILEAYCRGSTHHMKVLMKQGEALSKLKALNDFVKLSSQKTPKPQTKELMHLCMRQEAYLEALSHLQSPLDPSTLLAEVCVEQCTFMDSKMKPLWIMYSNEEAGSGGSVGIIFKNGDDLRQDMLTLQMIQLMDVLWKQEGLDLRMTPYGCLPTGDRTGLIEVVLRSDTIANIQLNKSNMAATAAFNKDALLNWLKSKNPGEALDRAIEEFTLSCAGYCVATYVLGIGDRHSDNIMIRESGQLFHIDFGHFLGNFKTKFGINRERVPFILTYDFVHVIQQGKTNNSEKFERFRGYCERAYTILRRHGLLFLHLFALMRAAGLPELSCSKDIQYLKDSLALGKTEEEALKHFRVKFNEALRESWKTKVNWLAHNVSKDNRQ
Method in brief: (§3)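 Rh30 cells ectopically expressing membrane-anchored, N-terminally myristoylated, constitutively active p110α, β, γ or δ. Akt phosphorylation assessed by Western blot; lysates made in RIPA buffer, equal protein heated at 95 °C for 10 min in SDS loading buffer.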

[8] = Cmax in rat at 10 mg/kg, po; format: ADME, organism-based; design: route oral, dose 10 mg/kg; conditions: in vivo; method in brief: as §1
[9] = Metabolic stability in human hepatocytes assessed as half life; format: ADME, cell-based, Hepatocyte
[10] = Metabolic stability in human hepatocytes assessed as intrinsic clearance; format: ADME, cell-based, Hepatocyte; conditions: read-out: CLH
[11] = Metabolic stability in cynomolgus monkey hepatocytes assessed as intrinsic clearance; format: ADME, cell-based, Macaca fascicularis, Hepatocyte; conditions: read-out: CLH
[12] = test system: T47D; assay: Antiproliferative activity against human T47D cells assessed as reduction in cell viability after 72 hrs by sulforhodamine B assay; format: functional, cell-based; method in brief: as §2
[13] = biological target: Phosphatidylinositol 4,5-bisphosphate 3-kinase catalytic subunit gamma isoform (Homo sapiens) (UniProt P48736); assay: Inhibition of PI3Kgamma (unknown origin) transfected in human Rh30 cells assessed as reduction in AKT phosphorylation at Ser473 residue at 10XIC50 by western blot analysis; format: cell-based; method in brief: as §3
Sequence of Phosphatidylinositol 4,5-bisphosphate 3-kinase catalytic subunit gamma isoform (Homo sapiens) (P48736 whole entry, looked up, canonical isoform): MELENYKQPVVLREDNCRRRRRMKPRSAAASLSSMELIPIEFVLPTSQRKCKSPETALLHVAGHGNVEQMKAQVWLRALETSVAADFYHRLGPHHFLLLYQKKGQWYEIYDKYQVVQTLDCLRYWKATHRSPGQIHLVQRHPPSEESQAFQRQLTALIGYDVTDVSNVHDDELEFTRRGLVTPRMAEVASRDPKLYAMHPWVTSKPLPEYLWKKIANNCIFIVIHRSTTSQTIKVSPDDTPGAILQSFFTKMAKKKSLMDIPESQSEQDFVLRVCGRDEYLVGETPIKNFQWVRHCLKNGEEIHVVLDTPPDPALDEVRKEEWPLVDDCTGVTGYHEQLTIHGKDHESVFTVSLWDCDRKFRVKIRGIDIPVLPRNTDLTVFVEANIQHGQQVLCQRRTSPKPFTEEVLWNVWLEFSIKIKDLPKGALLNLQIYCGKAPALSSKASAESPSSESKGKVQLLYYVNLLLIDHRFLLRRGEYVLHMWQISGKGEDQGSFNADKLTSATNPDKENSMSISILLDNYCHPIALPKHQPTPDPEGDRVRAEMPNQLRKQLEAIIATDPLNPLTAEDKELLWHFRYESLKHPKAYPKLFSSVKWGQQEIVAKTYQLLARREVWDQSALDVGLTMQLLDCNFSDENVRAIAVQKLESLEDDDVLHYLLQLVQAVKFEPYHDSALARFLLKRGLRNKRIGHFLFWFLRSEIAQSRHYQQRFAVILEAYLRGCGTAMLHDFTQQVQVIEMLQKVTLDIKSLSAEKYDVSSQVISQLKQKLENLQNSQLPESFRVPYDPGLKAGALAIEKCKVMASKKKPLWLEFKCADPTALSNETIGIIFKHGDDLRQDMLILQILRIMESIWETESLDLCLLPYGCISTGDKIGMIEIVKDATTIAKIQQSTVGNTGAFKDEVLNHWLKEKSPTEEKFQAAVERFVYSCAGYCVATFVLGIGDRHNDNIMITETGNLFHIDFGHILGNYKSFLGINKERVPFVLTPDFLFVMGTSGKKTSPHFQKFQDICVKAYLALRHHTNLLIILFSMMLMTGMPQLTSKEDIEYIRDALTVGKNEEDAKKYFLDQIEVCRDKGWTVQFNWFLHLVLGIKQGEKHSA

[14] = Metabolic stability in Beagle dog hepatocytes assessed as intrinsic clearance; format: ADME, cell-based, Canis lupus familiaris, Hepatocyte; conditions: read-out: CLH
[15] = test system: SK-OV-3; assay: Antiproliferative activity against human SK-OV-3 cells assessed as reduction in cell viability after 72 hrs by sulforhodamine B assay; format: functional, cell-based; conditions: SK-OV-3, 72 h; method in brief: as §2
[16] = Metabolic stability in mouse hepatocytes assessed as half life; format: ADME, cell-based, Hepatocyte
[17] = biological target: Serine/threonine-protein kinase mTOR (Homo sapiens, UniProt P42345); assay: Inhibition of human full length recombinant mTOR in presence of [gamma33P-ATP] by radiometric scintillation counting analysis
[18] = biological target: T1, Phosphatidylinositol 4,5-bisphosphate 3-kinase catalytic subunit alpha isoform (Homo sapiens, UniProt P42336); assay: Inhibition of PI3Kalpha (unknown origin) transfected in human Rh30 cells assessed as reduction in AKT phosphorylation at Ser473 at 14 nM by western blot analysis; format: cell-based; method in brief: as §3
T1 sequence (P42336 whole entry, canonical isoform): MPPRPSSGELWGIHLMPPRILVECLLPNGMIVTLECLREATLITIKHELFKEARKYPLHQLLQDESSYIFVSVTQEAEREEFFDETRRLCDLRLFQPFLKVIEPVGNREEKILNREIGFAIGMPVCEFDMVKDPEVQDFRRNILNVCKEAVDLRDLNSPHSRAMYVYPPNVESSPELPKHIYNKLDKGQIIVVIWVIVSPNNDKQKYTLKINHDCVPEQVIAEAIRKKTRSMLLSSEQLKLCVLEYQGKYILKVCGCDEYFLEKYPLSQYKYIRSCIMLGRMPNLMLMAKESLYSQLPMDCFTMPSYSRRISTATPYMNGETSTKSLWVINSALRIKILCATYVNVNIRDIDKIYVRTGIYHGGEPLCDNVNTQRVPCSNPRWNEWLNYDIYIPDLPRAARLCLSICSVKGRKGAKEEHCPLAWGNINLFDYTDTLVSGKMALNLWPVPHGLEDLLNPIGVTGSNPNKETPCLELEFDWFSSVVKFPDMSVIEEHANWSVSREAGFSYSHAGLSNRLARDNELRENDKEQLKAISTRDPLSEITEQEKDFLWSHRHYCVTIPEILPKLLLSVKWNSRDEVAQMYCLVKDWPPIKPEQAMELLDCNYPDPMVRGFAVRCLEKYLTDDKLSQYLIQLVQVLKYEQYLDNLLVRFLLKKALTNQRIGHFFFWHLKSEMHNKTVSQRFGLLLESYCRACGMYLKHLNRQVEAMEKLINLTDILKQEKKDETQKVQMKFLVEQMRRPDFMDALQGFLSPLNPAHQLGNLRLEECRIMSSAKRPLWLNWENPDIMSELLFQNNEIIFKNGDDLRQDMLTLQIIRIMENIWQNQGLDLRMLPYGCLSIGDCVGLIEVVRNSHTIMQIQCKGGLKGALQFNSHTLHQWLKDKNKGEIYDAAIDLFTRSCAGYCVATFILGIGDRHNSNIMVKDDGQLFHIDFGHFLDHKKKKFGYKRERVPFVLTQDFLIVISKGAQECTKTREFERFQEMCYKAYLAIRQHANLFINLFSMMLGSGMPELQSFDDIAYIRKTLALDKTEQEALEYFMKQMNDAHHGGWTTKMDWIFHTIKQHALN

[19] = test system: Mus musculus; assay: In vivo inhibition of PI3Kalpha in BALB/cA nude mouse xenografted with human SK-OV-3 cells assessed as reduction in AKT phosphorylation at Ser473 residue in tumor at 5 mg/kg, po measured after 2 hrs by Western blot analysis; format: functional, organism-based
Method in brief: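 Nude mice carrying SKOV-3 xenografts of 200 mm³ got a single oral 5 mg/kg dose. Tumors were collected at 0, 2, 4 or 8 h, homogenized, and pAkt S473 probed by Western blot.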

[20] = biological target: PI3-kinase p110-delta/p85-alpha (Homo sapiens, UniProt O00329); assay: Inhibition of human PI3K p110delta/p85alpha using PIP2 as substrate in presence of ATP measured after 30 mins by HTRF assay
Sequence of PI3-kinase p110-delta/p85-alpha (P27986 whole entry): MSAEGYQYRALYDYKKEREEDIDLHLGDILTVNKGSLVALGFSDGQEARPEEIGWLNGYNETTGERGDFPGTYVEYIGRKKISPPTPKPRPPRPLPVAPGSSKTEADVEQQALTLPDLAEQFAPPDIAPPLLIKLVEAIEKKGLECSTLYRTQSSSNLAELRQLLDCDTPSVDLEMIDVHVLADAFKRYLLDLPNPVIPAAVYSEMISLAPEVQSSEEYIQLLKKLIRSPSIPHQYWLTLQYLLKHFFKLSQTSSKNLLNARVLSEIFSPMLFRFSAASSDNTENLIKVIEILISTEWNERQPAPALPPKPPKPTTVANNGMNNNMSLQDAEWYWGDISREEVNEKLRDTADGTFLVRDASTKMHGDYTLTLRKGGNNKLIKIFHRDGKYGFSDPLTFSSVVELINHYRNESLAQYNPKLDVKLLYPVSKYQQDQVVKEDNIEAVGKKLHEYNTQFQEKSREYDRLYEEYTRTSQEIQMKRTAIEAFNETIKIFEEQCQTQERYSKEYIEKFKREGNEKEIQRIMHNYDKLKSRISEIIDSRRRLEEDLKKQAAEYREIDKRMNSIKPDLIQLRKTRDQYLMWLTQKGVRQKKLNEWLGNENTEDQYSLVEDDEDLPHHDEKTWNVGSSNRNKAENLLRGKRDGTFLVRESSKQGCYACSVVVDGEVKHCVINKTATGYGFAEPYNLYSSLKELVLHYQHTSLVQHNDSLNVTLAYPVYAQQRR
Sequence of PI3-kinase p110-delta/p85-alpha (O00329 whole entry): as the sequence (O00329 whole entry, canonical isoform) above

[21] = biological target: RAF proto-oncogene serine/threonine-protein kinase (Homo sapiens, UniProt P04049, Y340D/Y341D); assay: Inhibition of human recombinant c-Raf Y340D/Y341D mutant (306 to end residues) using inactive MEK1 as substrate incubated for 40 mins in presence of [gamma33P-ATP] by radiometric scintillation counting analysis
[22] = test system: MCF7; assay: Antiproliferative activity against human MCF7 cells assessed as reduction in cell viability after 72 hrs by sulforhodamine B assay; format: functional, cell-based; conditions: MCF7, 72 h; method in brief: as §2
[23] = test system: HCC1954; assay: Antiproliferative activity against human HCC1954 cells assessed as reduction in cell viability after 72 hrs by sulforhodamine B assay; format: functional, cell-based; conditions: HCC1954, 72 h; method in brief: as §2
[24] = test system: ZR-75-1; assay: Antiproliferative activity against human ZR-75-1 cells assessed as reduction in cell viability after 72 hrs by sulforhodamine B assay; format: functional, cell-based; conditions: ZR-75-1, 72 h; method in brief: as §2
[25] = biological target: Phosphatidylinositol 4,5-bisphosphate 3-kinase catalytic subunit beta isoform (Homo sapiens) (UniProt P42338); assay: Inhibition of PI3Kbeta (unknown origin) transfected in human Rh30 cells assessed as reduction in AKT phosphorylation at Ser473 residue at 10XIC50 by western blot analysis; format: cell-based; method in brief: as §3
Sequence of Phosphatidylinositol 4,5-bisphosphate 3-kinase catalytic subunit beta isoform (Homo sapiens) (P42338 whole entry, looked up, canonical isoform): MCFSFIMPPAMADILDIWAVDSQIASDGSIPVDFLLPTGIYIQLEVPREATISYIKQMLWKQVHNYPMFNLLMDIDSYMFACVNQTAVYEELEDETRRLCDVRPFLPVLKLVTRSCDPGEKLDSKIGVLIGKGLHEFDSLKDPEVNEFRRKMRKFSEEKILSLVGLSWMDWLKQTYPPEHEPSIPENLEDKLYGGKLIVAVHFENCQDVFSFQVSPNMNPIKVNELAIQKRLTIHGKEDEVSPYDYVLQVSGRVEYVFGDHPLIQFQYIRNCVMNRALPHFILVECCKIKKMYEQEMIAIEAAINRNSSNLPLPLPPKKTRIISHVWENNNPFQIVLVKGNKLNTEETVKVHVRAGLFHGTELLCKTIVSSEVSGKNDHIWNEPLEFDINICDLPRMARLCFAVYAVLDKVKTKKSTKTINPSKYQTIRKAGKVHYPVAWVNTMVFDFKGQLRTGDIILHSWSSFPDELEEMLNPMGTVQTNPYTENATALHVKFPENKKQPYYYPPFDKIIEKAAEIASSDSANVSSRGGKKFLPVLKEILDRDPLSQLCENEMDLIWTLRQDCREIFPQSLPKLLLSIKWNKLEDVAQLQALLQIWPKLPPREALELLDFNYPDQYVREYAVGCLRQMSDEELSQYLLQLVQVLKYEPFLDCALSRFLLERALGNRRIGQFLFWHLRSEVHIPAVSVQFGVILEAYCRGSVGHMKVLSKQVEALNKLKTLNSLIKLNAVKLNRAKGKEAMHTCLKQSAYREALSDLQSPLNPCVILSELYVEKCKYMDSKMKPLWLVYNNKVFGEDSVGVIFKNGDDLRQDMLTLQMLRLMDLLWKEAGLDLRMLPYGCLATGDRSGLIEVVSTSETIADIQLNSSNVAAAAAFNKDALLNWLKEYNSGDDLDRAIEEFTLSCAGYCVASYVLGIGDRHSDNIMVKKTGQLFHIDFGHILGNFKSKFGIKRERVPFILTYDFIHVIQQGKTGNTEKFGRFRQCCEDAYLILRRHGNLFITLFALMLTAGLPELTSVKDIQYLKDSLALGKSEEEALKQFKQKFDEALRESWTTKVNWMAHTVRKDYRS

[26] = biological target: T1, Phosphatidylinositol 4,5-bisphosphate 3-kinase catalytic subunit alpha isoform; assay: Inhibition of PI3Kalpha in human U87MG cells assessed as reduction in rhIGF1-stimulated AKT phosphorylation at Thr308 treated for 1 hr followed by incubation with IGF1 for 10 mins by western blot analysis; format: cell-based; conditions: U-87 MG, dose 0.01-1 µM, time 70.0 min
Method in brief: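 U87MG or Rh30 cells held 24 h in serum-free medium, exposed to compound for 1 h, then stimulated with 50 ng/ml IGF-I for 10 min. Lysates blotted for Akt, pAkt T308 and pAkt S473.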

[27] = biological target: Voltage-gated inwardly rectifying potassium channel KCNH2 (Homo sapiens, UniProt Q12809); assay: Inhibition of human ERG expressed in CHO cells at holding potential of -80 mV by patch clamp assay; format: cell-based
Method in brief: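 Patch clamp on CHO cells stably expressing hERG, at room temperature. External solution (mM): 145 NaCl, 5 KCl, 2 CaCl2, 1 MgCl2, 10 HEPES, 10 glucose, pH 7.4. Pipette solution: 140 KCl, 1 MgCl2, 0.1 CaCl2, 5 EGTA, 10 HEPES, pH 7.3. Pipettes 3–5 MΩ; peak hERG current amplitude measured.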

Compound `COC(=O)Nc1cc(C(F)(F)F)c(-c2nc(N3CCOCC3)c3cc(CN4CCN(S(C)(=O)=O)CC4)cn3n2)cn1` [RISOVALISIB] has a half-life [1] of 1.49 h, a Tmax [2] of 0.875 h and an AUC(0-inf) [3] of 2750 ng·h/mL. For the same compound, the half-life [4] was 1.46 h, the inhibition [5] was greater than 50% and the IC50 [6] was less than 1000 nM. For the same compound, the inhibition [7] was “Active”, the Cmax [8] was 832 ng/mL and the half-life [9] was 6.79 h. For the same compound, the CLint scaled [10] was 3.05 mL/min/kg, the CLint scaled [11] was 29 mL/min/kg and the IC50 [12] was less than 1000 nM. The inhibition [13] was “Active”, the CLint scaled [14] was 39.5 mL/min/kg and the IC50 [15] was less than 1000 nM. For the same compound, the half-life [16] was 1.56 h, the IC50 [17] was greater than 10000 nM and the inhibition [18] was “Active”. The inhibition [19] was “Active”, the IC50 [20] was 78.7 nM and the IC50 [21] was 1000 nM. For the same compound, the IC50 [22] was less than 1000 nM, the IC50 [23] was less than 1000 nM and the IC50 [24] was less than 1000 nM. For the same compound, the inhibition [25] was “Active”, the inhibition [26] was “Dose-dependent effect” and the IC50 [27] was greater than 40000 nM.
